From PubChem BioAssay
The list is not random: actives were taken first. Their share in the collection is about 3.1%.
KCNK3 block – human KCNK3 channel inhibition, primary screen | CHO-KCNK3 thallium flux, FluxOR fluorescence; hits give low values | B-score at 10 µM | 340,000 compounds, 0.84% hits | AID 602410 | O14649;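 active = B-score under library mean minus 4 SD, starting fluorescence ratio at most library mean plus 5 SD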;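 note: more negative B-score means stronger inhibition of thallium flux through KCNK3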
Target sequence (O14649 whole entry, looked up): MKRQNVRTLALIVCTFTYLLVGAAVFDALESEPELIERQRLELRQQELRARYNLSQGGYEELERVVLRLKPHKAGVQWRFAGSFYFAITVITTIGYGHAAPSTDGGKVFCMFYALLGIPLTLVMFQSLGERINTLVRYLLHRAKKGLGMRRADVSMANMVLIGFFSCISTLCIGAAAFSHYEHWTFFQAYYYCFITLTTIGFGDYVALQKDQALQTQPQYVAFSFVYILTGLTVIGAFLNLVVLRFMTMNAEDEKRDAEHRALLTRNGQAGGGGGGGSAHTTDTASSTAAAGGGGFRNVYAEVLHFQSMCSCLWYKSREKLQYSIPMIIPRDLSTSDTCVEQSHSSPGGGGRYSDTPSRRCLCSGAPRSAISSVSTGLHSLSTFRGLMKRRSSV
hERG protect – shields human hERG channel from block by proarrhythmic agents | CHO-hERG, FluxOR thallium flux, dofetilide IC70 present | 310,000 compounds, 0.51% hits | activation (rescue from dofetilide block), less the hit threshold, % at 10 µM | Q12809 | AID 1511;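 active = activation above the mean of controls blocked by dofetilide plus 5 SD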;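 note: thallium influx through hERG after potassium depolarization seen as dye fluorescence rise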
KCNK9 block – human KCNK9 channel inhibition. Q9NPC2. HEK293 KCNK9, FluxOR thallium flux fluorescence; hits give low values. B-score at 10 µM. 310,000 compounds, 1.2% hits;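 active = ratio B-score over 3 SD below the library mean, with starting fluorescence within 5 SD of its mean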;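 note: negative B-score means less thallium flux so channel inhibition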
KCNQ1 block – human KCNQ1 channel inhibition. 310,000 compounds, 1.3% hits. B-score at 10 µM. CHO-K1 KCNQ1, FluxOR thallium flux fluorescence; hits give high values. AID 2642;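 active = compounds whose thallium flux B-score, printed positive for inhibition, exceeds three library SD while starting fluorescence stays within three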;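 note: channel opened by potassium depolarization with thallium stimulus after 20 min compound exposure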
KCNQ1 act – human KCNQ1 channel potentiation or activation | P51787 | CHO-K1 KCNQ1, thallium flux FluxOR fluorescence; hits give high values | B-score at 10 µM | 310,000 compounds, 0.35% hits;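 active = fluorescence ratio B-score, a plate-corrected score, at least three library SD, with initial intensity B-score within 5 SD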
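Material: CHO-K1 cells stably expressing KCNQ1. Medium: assay buffer for compound exposure, DMSO matched across wells. Reagent: K+/Tl+ depolarizing stimulus. Compound dosing: single-concentration screen. Times: 37 °C overnight plating, 90-min dark dye load, 20-min compound pretreatment. Technique: FluxOR Tl+ flux fluorescence.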
* marks the source's active call; other numbers are inactive results.

Screening CCCc1nc2ccc(NC(=O)c3cccs3)cc2c(=O)n1Cc1ccc(Cl)cc1 returned KCNK3 block inactive, hERG protect -9, KCNK9 block -6.8*, KCNQ1 block inactive and KCNQ1 act inactive.
CCc1ccc(NC(=O)CSc2nccn(-c3ccc4c(c3)OCCO4)c2=O)cc1 was read as KCNK3 block inactive, hERG protect -14, KCNK9 block inactive, KCNQ1 block inactive and KCNQ1 act inactive.
c1ccc2nc(N3CCCC3)c(N3CCCCC3)nc2c1 was read as KCNK3 block -10*.
For Cc1cc(N2CCCCC2C)nc(-c2ccccc2O)n1 (stereo not drawn) the results were KCNK3 block inactive, hERG protect -15, KCNK9 block inactive, KCNQ1 block inactive and KCNQ1 act inactive.
Screening Cc1nc2ccc(NC(=O)c3cccs3)cc2c(=O)n1Cc1ccc(Cl)cc1 returned KCNK3 block inactive, hERG protect -2, KCNK9 block -7.9*, KCNQ1 block inactive and KCNQ1 act inactive.
Screening COC(=O)c1ccc(CN2CCN(CCc3ccccc3)C(CCO)C2)cc1 (stereo not drawn) returned KCNK3 block inactive, hERG protect -15, KCNK9 block inactive, KCNQ1 block inactive and KCNQ1 act inactive.
For COc1ccc(C)cc1-n1nnnc1SCC(=O)NC1CCS(=O)(=O)C1 (stereo not drawn) the results were KCNK3 block inactive.
Cc1cc(NC(=O)CSCC(=O)N2CCN(c3cccc(C(F)(F)F)c3)CC2)no1 was read as KCNK3 block inactive, hERG protect -6, KCNK9 block inactive, KCNQ1 block inactive and KCNQ1 act inactive.
CCOC(=O)C1=NN(C(=O)c2cccc(Br)c2)C(O)(C(C)(C)C)C1 (stereo not drawn) was read as hERG protect 51*, KCNK9 block inactive, KCNQ1 block inactive and KCNQ1 act 66*.
`COc1ccc2cc(C(c3nnnn3C(C)(C)C)N3CCSCC3)c(=O)[nH]c2c1` (stereo not drawn) gave KCNK3 block inactive, hERG protect -8, KCNK9 block inactive, KCNQ1 block inactive and KCNQ1 act inactive.
`O=S(=O)(/N=C(/c1ccccc1)N1CCCCC1)c1ccccc1` gave KCNK3 block inactive, hERG protect -6, KCNK9 block inactive, KCNQ1 block inactive and KCNQ1 act inactive.
Screening Cc1nc(CS(=O)(=O)c2ccc(Cl)cc2)cc(Sc2ccc(Cl)cc2)n1 returned KCNK3 block inactive, hERG protect -8, KCNK9 block -6.6*, KCNQ1 block inactive and KCNQ1 act inactive.
Screening CCCCC(=O)N1CCN(c2nc3ccc(Cl)cc3s2)CC1 returned KCNK3 block inactive, hERG protect -11, KCNK9 block inactive, KCNQ1 block inactive and KCNQ1 act inactive.
For Cc1cc(O)c2c(c1)C(=O)c1cc(O)cc(O)c1C2=O the results were KCNK3 block inactive, hERG protect -9, KCNK9 block inactive, KCNQ1 block 6* and KCNQ1 act inactive.
`CC(C)CCNc1nc(N)c([N+](=O)[O-])c(N2CCCCCC2)n1` gave KCNK3 block inactive, hERG protect -5, KCNK9 block inactive, KCNQ1 block inactive and KCNQ1 act inactive.
`CC(C)(C)NC(=O)CN(C(=O)c1csnn1)c1cccc2c1CCCC2` gave KCNK3 block inactive, hERG protect -4, KCNK9 block inactive, KCNQ1 block inactive and KCNQ1 act inactive.
`CCc1ccc(S(=O)(=O)NC(=S)NC2CCCCC2)cc1` gave KCNK3 block inactive, hERG protect 21*, KCNK9 block inactive, KCNQ1 block inactive and KCNQ1 act 23*.
Screening C=CCN1C(=O)C(CC(=O)NCC)SC1=Nc1ccccc1CC (stereo not drawn) returned KCNK3 block inactive, hERG protect -3, KCNK9 block inactive, KCNQ1 block inactive and KCNQ1 act inactive.
`C/C(CC(=O)Nc1ccccc1-c1ccccc1)=N\NC(=O)COc1ccc(C)cc1Br` gave KCNK3 block inactive, hERG protect -13, KCNK9 block inactive, KCNQ1 block 6* and KCNQ1 act inactive.
`COc1ccccc1N=Nc1ccc(O)c2ncccc12` gave KCNK3 block inactive, hERG protect 2, KCNK9 block inactive, KCNQ1 block inactive and KCNQ1 act inactive.
For CC(C)c1ccc(NC(=O)/C(C#N)=C/c2ccncc2)cc1 the results were KCNK3 block inactive, hERG protect -12, KCNK9 block inactive, KCNQ1 block inactive and KCNQ1 act 8*.
